Key:
Hepatitis C virus [1] = experiment: Antiviral activity against HCV infected in human assessed as log reduction in viral load at 800 […] SID; assay type: functional, Hepacivirus hominis
Hepatitis C virus [2] = experiment: Antiviral activity against Hepatitis C virus subtype 1b Con1 infected in human HuH7 cells after 3 days by luciferase reporter gene assay; assay type: functional, organism-based, Hepacivirus hominis; details: Con1, Huh-7, 72 h
Procedure, shortened: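 Huh7-derived 2209-23 cells stably carrying a GT 1b Con1 subgenomic replicon encoding Renilla luciferase, incubated with compound for 3 days. The EC50 is the concentration that reduces reporter luciferase activity by 50% versus untreated controls. Values are reported as mean ± SD over repeated experiments, with the number of experiments differing by compound.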

[3] = Cytotoxicity against human HuH7 cells; assay type: cell-based, Huh-7
Procedure, shortened: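 Viability of the stable GT 1b Con1 replicon cells was measured by MTT or WST-1 assay to give CC50, the 50% cytotoxic concentration. The number of experiments matched the EC50 determinations, and values are reported as mean ± SD.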

Hepatitis C virus [4] = experiment: Antiviral activity against HCV infected in human assessed as log reduction in viral load at 4500 […] BID; assay type: functional, Hepacivirus hominis
Hepatitis C virus [5] = experiment: Antiviral activity against HCV subtype 1b infected in human HuH7 cells assessed as number of resistant colonies formed at 15 times EC50 after 3 weeks; assay type: functional, Hepacivirus hominis, genotype 1b, Huh-7
Procedure, shortened: (§1)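 Huh7 cells stably carrying a GT 1b subgenomic neoR replicon, seeded at 1 × 10^5 cells/well with 0.5 mg/ml G418, were exposed to one or two inhibitors at multiples of EC50 (from the 3-day Con1 2209-23 luciferase assay). Medium was changed twice weekly, with a 1:4 split at ~95% confluence. After 3 weeks, cells were formaldehyde-fixed and crystal violet-stained, and colonies were counted.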

Hepatitis C virus [6] = experiment: Antiviral activity against HCV genotype 1 infected in human assessed as log reduction in viral load at 750 mg administered every 8 hrs for 14 days
Hepatitis C virus [7] = experiment: Antiviral activity against HCV infected in human assessed as log reduction in viral load measured on day 4 postdose; assay type: functional, Hepacivirus hominis
Hepatitis C virus [8] = experiment: Antiviral activity against HCV subtype 1b infected in human HuH7 cells assessed as number of resistant colonies formed at 10 times EC50 after 3 weeks; assay type: functional, Hepacivirus hominis, genotype 1b, Huh-7; procedure, shortened: as §1

Compound	EC50 (Hepatitis C virus [2]) [µM]	CC50 [3] [µM]	other results
CC(C)[C@H](N)C(=O)O[C@@H]1[C@@H](CO)O[C@@H](n2ccc(N)nc2=O)[C@]1(C)O [VALOPICITABINE]			FC (Hepatitis C virus [1]): 1.2
C[C@@]1(F)[C@H](O)[C@@H](CO)O[C@H]1n1ccc(N)nc1=O	0.61	> 100	
[N-]=[N+]=N[C@]1(CO)O[C@@H](n2ccc(N)nc2=O)[C@H](O)[C@@H]1O [4'-AZIDOCYTIDINE]	1.28	> 100	
C[C@@]1(O)[C@H](O)[C@@H](CO)O[C@H]1n1ccc(N)nc1=O	1.23	> 100	
CC(C)C(=O)OC[C@@]1(N=[N+]=[N-])O[C@@H](n2ccc(N)nc2=O)[C@H](OC(=O)C(C)C)[C@@H]1OC(=O)C(C)C [BALAPIRAVIR]			FC (Hepatitis C virus [4]): 3.7
CCC[C@H](NC(=O)[C@@H]1[C@H]2CCC[C@H]2CN1C(=O)[C@@H](NC(=O)[C@@H](NC(=O)c1cnccn1)C1CCCCC1)C(C)(C)C)C(=O)C(=O)NC1CC1 [TELAPREVIR]	0.56	26.7	Activity (Hepatitis C virus [5]): 93; Activity (Hepatitis C virus [6]): > 4 log10IU/ml
CNC(=O)c1c(-c2ccc(F)cc2)oc2cc(N(CCO)S(C)(=O)=O)c(C3CC3)cc12 [NESBUVIR]	0.017	> 100	FC (Hepatitis C virus [7]): 1.4; Activity (Hepatitis C virus [8]): 60; Activity (Hepatitis C virus [5]): 36

From ChEMBL document CHEMBL1255315, “The hepatitis C virus replicon presents a higher barrier to resistance to nucleoside analogs than to nonnucleoside polymerase or protease inhibitors” (Antimicrob Agents Chemother, 2008)
